Measurements taken from ChEMBL document CHEMBL5335788, “Synthesis and evaluation of aromatic BDSF bioisosteres on biofilm formation and colistin sensitivity in pathogenic bacteria” (Eur J Med Chem, 2023).
Active and inactive are the calls of the source. The rule behind the calls is not given here.

Columns and labels:
Burkholderia multivorans [1] = assay: Potentiation of colistin-induced antibacterial activity against Burkholderia multivorans B10 assessed as colistin MIC at 50 uM incubated for 20 hrs by susceptibility testing (Rvb > 128 ug/ml); assay type: functional
Method in brief: (§1)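 Colistin MIC by broth microdilution in cation-adjusted Mueller-Hinton broth, log-phase cells at final 5×10^5 cfu/mL. Two-fold colistin dilutions in duplicate with sulfonamide at final 0.05 mM (from 10 mM DMSO stock); 20 h at 37 °C. OD550 read. MIC taken as the lowest colistin level reducing growth ≥80% versus growth control. At least two replicates.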

Acinetobacter baumannii [2] = assay: Antimicrobial activity against Acinetobacter baumannii ATCC 15308 assessed as microbial growth inhibition at 50 uM incubated for 20 hrs by broth microdilution method; assay type: functional, organism-based
Method in brief: (§2)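 Overnight cultures in cation-adjusted Mueller-Hinton broth, subcultured 1:100; log-phase cells at final 1×10^5 cfu/mL exposed to sulfonamide at final 0.05 mM (from 10 mM DMSO stock) for 20 h at 37 °C. OD550 read after shaking. Growth expressed as percent of 0.5% DMSO control wells. Screened at least twice.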

Escherichia coli [3] = assay: Antimicrobial activity against Escherichia coli ATCC 9637 assessed as microbial growth inhibition at 50 uM incubated for 20 hrs by broth microdilution method; assay type: functional, organism-based; method in brief: as §2
Pseudomonas aeruginosa [4] = assay: Antimicrobial activity against Pseudomonas aeruginosa PAO1 assessed as microbial growth inhibition at 50 uM incubated for 20 hrs by broth microdilution method; assay type: functional, organism-based; method in brief: as §2
Burkholderia multivorans [5] = assay: Inhibition of biofilm formation in Burkholderia multivorans B10 at 0.05 mM incubated for 24 hrs by crystal violet method relative to control; assay type: functional; details: B10, 24 h
Method in brief: (§3)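 Crystal violet assay in LB: log-phase bacteria at final 1×10^5 cfu/mL with sulfonamide at final 0.05 mM, 24 h at 37 °C. Biomass read at OD620, then wells washed, biofilm heat-fixed 65 °C 15 min, stained 0.1% crystal violet 15 min, dye eluted in 30% acetic acid, OD550 read. Neat DMSO control taken as 100%. Duplicates, at least two independent experiments; one-way ANOVA.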

Pseudomonas aeruginosa [6] = assay: Inhibition of biofilm formation in Pseudomonas aeruginosa PAO1 at 0.05 mM incubated for 24 hrs by crystal violet method; assay type: functional, organism-based; method in brief: as §3
[7] = test system: Stenotrophomonas maltophilia; assay: Inhibition of biofilm formation in Stenotrophomonas maltophilia K279a clinical isolate of rpf-1 subpopulation at 0.05 mM incubated for 24 hrs by crystal violet method; assay type: functional, organism-based; method in brief: as §3
Acinetobacter baumannii [8] = assay: Potentiation of colistin-induced antibacterial activity against Acinetobacter baumannii ATCC 15308 assessed as colistin MIC at 50 uM incubated for 20 hrs by susceptibility testing (reference value: 0.25 to 0.5 ug/ml); assay type: functional; method in brief: as §1
Escherichia coli [9] = assay: Potentiation of colistin-induced antibacterial activity against Escherichia coli ATCC 9637 assessed as colistin MIC at 50 uM incubated for 20 hrs by susceptibility testing (reference value: 0.125 to 0.25 ug/ml); assay type: functional; method in brief: as §1
Burkholderia cepacia = assay: Potentiation of colistin-induced antibacterial activity against Burkholderia cepacia R6193 assessed as colistin MIC at 50 uM incubated for 20 hrs by susceptibility testing (Rvb > 256 ug/ml); assay type: functional; method in brief: as §1
Burkholderia cenocepacia = assay: Potentiation of colistin-induced antibacterial activity against Burkholderia cenocepacia 289 assessed as colistin MIC at 50 uM incubated for 20 hrs by susceptibility testing (Rvb > 256 ug/ml); assay type: functional; method in brief: as §1
Pseudomonas aeruginosa [10] = assay: Potentiation of colistin-induced antibacterial activity against Pseudomonas aeruginosa assessed as colistin MIC at 50 uM incubated for 20 hrs by susceptibility testing (reference value: 1 to 2 ug/ml); assay type: functional; method in brief: as §1
[11] = test system: Stenotrophomonas maltophilia; assay: Potentiation of colistin-induced antibacterial activity against Stenotrophomonas maltophilia K279a assessed as colistin MIC at 50 uM incubated for 20 hrs by susceptibility testing (reference value: 2 to 8 ug/ml); assay type: functional; method in brief: as §1
[12] = Toxicity in Galleria mellonella larva assessed as larval survival at 50 uM
[13] = test system: Stenotrophomonas maltophilia; assay: Potentiation of colistin-induced antibacterial activity against Stenotrophomonas maltophilia K279a infected in Galleria mellonella larva at 50 uM; assay type: functional, organism-based
Method in brief: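 Larvae 300–400 mg, at least 15 per group, infected in last proleg with 1×10^4 cfu S. maltophilia K279a in PBS. After 60 min at 37 °C, chilled 15 min on ice, then injected with 5 μL PBS holding colistin at final 0.5 μg/mL, sulfonamide at final 50 μM, or both; 0.5% DMSO vehicle control. Kept at 37 °C, survival scored every 24 h for Kaplan-Meier curves. At least two larval batches.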

[14] = Toxicity in Galleria mellonella larva assessed as larval survival at 50 uM in presence of colistin
[15] = test system: Stenotrophomonas maltophilia; assay: Antimicrobial activity against Stenotrophomonas maltophilia K279a assessed as microbial growth inhibition at 50 uM incubated for 20 hrs by broth microdilution method; assay type: functional, organism-based; method in brief: as §2
Burkholderia multivorans [16] = assay: Antimicrobial activity against Burkholderia multivorans B10 assessed as microbial growth inhibition at 50 uM incubated for 20 hrs by broth microdilution method; assay type: functional, organism-based; method in brief: as §2
Escherichia coli [17] = assay: Inhibition of biofilm formation in Escherichia coli ATCC 9637 at 0.05 mM incubated for 24 hrs by crystal violet method relative to control; assay type: functional; details: ATCC 9637, 24 h; method in brief: as §3

MIC (Burkholderia multivorans [1])	MIC (Acinetobacter baumannii [8])	MIC (Escherichia coli [9])	MIC (Burkholderia cepacia)	MIC (Burkholderia cenocepacia)	MIC (Pseudomonas aeruginosa [10])	MIC [11]	Structure (SMILES)	growth inhibition (GI) (Acinetobacter baumannii [2])	growth inhibition (GI) (Escherichia coli [3])	growth inhibition (GI) (Pseudomonas aeruginosa [4])	inhibition at 50 µM (Burkholderia multivorans [5])	inhibition (Pseudomonas aeruginosa [6])	inhibition [7]	Activity [12]	Activity [13]	Activity [14]	growth inhibition (GI) [15]	growth inhibition (GI) (Burkholderia multivorans [16])	inhibition at 50 µM (Escherichia coli [17])
> 128 µg/mL	0.25 µg/mL	0.5 µg/mL	> 256 µg/mL	> 256 µg/mL	1 µg/mL	0.5 µg/mL	CCCCCCCCCc1ccccc1C(=O)NS(=O)(=O)C(C)(C)C	inactive	inactive	inactive	> 35%	inactive	inactive	Non-Toxic	Active	Non-Toxic	–	–	–
> 128 µg/mL	2 µg/mL	> 1 µg/mL	> 256 µg/mL	> 256 µg/mL	8 µg/mL	4 µg/mL	CCCCCCCCCc1ccccc1C(=O)NS(=O)(=O)c1ccc(I)cc1	inactive	inactive	inactive	35%	inactive	inactive	Non-Toxic	–	–	Active	Active	68%
